These results are taken from ChEMBL document CHEMBL1122433, “1-(4-Aminobenzyl)-and 1-(4-aminophenyl)isoquinoline derivatives: synthesis and evaluation as potential irreversible cyclic nucleotide phosphodiesterase inhibitors” (J Med Chem, 1983).

Molecules are shown by their SMILES.

For assay [1], the target named is Phosphodiesterase 1 (Bos taurus, UniProt Q01061+P14100). Kind of assay: Inhibitory activity against cyclic nucleotide phosphodiesterase in bovine heart carried out at 37 C with cAMP […] as substrate. In kind it is tissue-based. The method, boiled down:
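Crude bovine heart phosphodiesterase containing protein activator and calcium. Assay used 1 µM cAMP substrate with separation of 5'-AMP on Dowex resin. Time and protein adjusted to keep hydrolysis under 25%. I50 interpolated from at least five inhibition values against log inhibitor concentration (10^-7 to 10^-4 M). Triplicate assays, 3-5 experiments, mean ± standard error.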

Assay [2] concerns the target T1, Phosphodiesterase 1 (Rattus norvegicus, UniProt Q63421+Q9EPR9+Q01066). The experiment in a line: Inhibition of Ca-dependent phosphodiesterase from Rat cerebral cortex using 1 uM cGMP. In kind it is tissue-based. The method, boiled down:
(§1)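 Calcium-dependent enzyme from female Sprague-Dawley rat (200-250 g) cerebral cortex crude extract, taken by Sephadex G-200 gel filtration. Activity measured by polyacrylamide-boronate affinity gel chromatography with 1 µM cAMP or cGMP as substrate. Time and protein adjusted to keep hydrolysis under 25%. I50 interpolated from at least five inhibition values against log inhibitor concentration (10^-7 to 10^-4 M). Triplicate assays, 3-5 experiments, mean ± standard error.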

The target of assay [3] is T2, Phosphodiesterase 1 (Rattus norvegicus) (UniProt Q63421+Q9EPR9+Q01066). Kind of assay: Inhibition of Ca-dependent phosphodiesterase from rat cerebral cortex with 1 uM cGMP without compound, after pre-incubation with 2 or 25 uM (negative control). The assay is classed as functional, tissue-based. Details: scale not given: the % may be the effect or the level left. The method, boiled down:
(§2)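 Purified calcium-dependent enzyme from rat cerebral cortex (Sephadex G-200 fraction) preincubated with inhibitor at the stated concentration. It was then diluted 1000-fold and assayed with 1 µM cGMP by polyacrylamide-boronate gel chromatography. Assays ran either without further drug or with drug re-added at the preincubation concentration. Activity was compared with enzyme preincubated without inhibitor.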

The target in assay [4] is T2, Phosphodiesterase 1 (Rattus norvegicus). Kind of assay: Inhibition of Ca-dependent phosphodiesterase from rat cerebral cortex at 2 uM with 1 uM cGMP, after pre-incubation at 2 uM. In kind it is functional, tissue-based. Details: scale not given: the % may be the effect or the level left. The method, boiled down:
as §2

For assay [5], the target named is T1, Phosphodiesterase 1. Kind of assay: Inhibition of Ca-dependent phosphodiesterase from Rat cerebral cortex using 1 uM cAMP. The assay is classed as tissue-based. The method, boiled down:
as §1

In assay [6] the target is T2, Phosphodiesterase 1 (Rattus norvegicus). The experiment in a line: Inhibition of Ca-dependent phosphodiesterase from rat cerebral cortex at 25 uM with 1 uM cGMP, after pre-incubation at 25 uM. In kind it is functional, tissue-based. Details: scale not given: the % may be the effect or the level left. The method, boiled down: as §2

For the compound `COc1cc2ccnc(-c3ccc(NCCCl)cc3)c2cc1OC`, the I50 at Phosphodiesterase 1 [1] stood at 3.5 µM; on Phosphodiesterase 1 [2], 12 µM; at Phosphodiesterase 1 [5], 2.9 µM. Also, the Activity in assay [3] amounted to 102%; in assay [4], 21%.
On to `C=CC(=O)Nc1ccc(-c2nccc3cc(OC)c(OC)cc23)cc1`, for which the results for the I50 at Phosphodiesterase 1 [1], at Phosphodiesterase 1 [2] and on Phosphodiesterase 1 [5] were 12 µM, 30 µM and 10 µM, respectively. Also, the figures for the Activity in assay [3] and in assay [6] were 103% and 50%, respectively.
Taken in the same sequence, the figures for `COc1cc2ccnc(-c3ccc(N(CCCl)CCCl)cc3)c2cc1OC` were 5.2 µM, 15 µM, 7.3 µM, 100% and 45%.
As to `COC(=O)/C=C\C(=O)Nc1ccc(Cc2nccc3cc(OC)c(OC)cc23)cc1`, at Phosphodiesterase 1 [1], the I50 is 4 µM.
For `COc1cc2ccnc(Cc3ccc(N(CCCl)CCCl)cc3)c2cc1OC`, the I50 at Phosphodiesterase 1 [1] amounted to 5.3 µM.
On Phosphodiesterase 1 [1], `C=CC(=O)Nc1ccc(Cc2nccc3cc(OC)c(OC)cc23)cc1` displayed an I50 of 10 µM.
On the same count and under the same terms, in the case of `COc1cc2ccnc(Cc3ccc(N)cc3)c2cc1OC` it was 7.7 µM.
For `COc1ccc(Cc2nccc3cc(OC)c(OC)cc23)cc1OC` [PAPAVERINE], the I50 at Phosphodiesterase 1 [1] worked out at 8.8 µM; on Phosphodiesterase 1 [2] it was 21 µM; at Phosphodiesterase 1 [5], 12 µM.
For the compound `COc1cc2ccnc(Cc3ccc(NCCCl)cc3)c2cc1OC`, the I50 on Phosphodiesterase 1 [1] stood at 4.1 µM.
On Phosphodiesterase 1 [1], `COC(=O)/C=C/C(=O)Nc1ccc(Cc2nccc3cc(OC)c(OC)cc23)cc1` displayed an I50 of 8 µM.
Consider `COC(=O)/C=C/C(=O)Nc1ccc(-c2nccc3cc(OC)c(OC)cc23)cc1`, for which the I50 at Phosphodiesterase 1 [1] is 14 µM; at Phosphodiesterase 1 [2], over 100 µM; on Phosphodiesterase 1 [5], 35 µM. Further, the Activity is 100% in assay [3] and 104% in assay [6].
Compound `COc1cc2ccnc(Cc3ccc(NC(=O)CCl)cc3)c2cc1OC` yielded an I50 at Phosphodiesterase 1 [1] of 3.9 µM.
As to `COC(=O)/C=C\C(=O)Nc1ccc(-c2nccc3cc(OC)c(OC)cc23)cc1`, the I50 turned out to be 5.3 µM at Phosphodiesterase 1 [1], 1.1 µM at Phosphodiesterase 1 [2] and 1.7 µM at Phosphodiesterase 1 [5]. For the same compound, the Activity worked out at 99% in assay [3] and 14% in assay [4].
Taken in the same sequence, the figures for `COc1cc2ccnc(-c3ccc(NC(=O)CCl)cc3)c2cc1OC` were 5 µM, 6.8 µM, 2.3 µM, 105% and 19%.
As to `COc1cc2ccnc(-c3ccc(N)cc3)c2cc1OC`, the I50 on Phosphodiesterase 1 [1] is 7.4 µM; at Phosphodiesterase 1 [2], 2.1 µM; at Phosphodiesterase 1 [5] it was 3.4 µM. Besides, the Activity in assay [3] was 103%; in assay [4] it was 16%.
